The text below walks through data of paper PMC4593509 (Medicinal chemistry research : an international journal for …, 2015).

Data set [1] concerns NCI-H460. In words: MTT assay, cell viability after 72 h. The data set is classed as cell-based, human. As to conditions: Homo sapiens, NCI-H460, 72 h, read-out: IC50 (at day 3). An outline of the steps: (§1)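 Cells were kept in RPMI-1640 with 10% FBS at 37 °C and 5% CO₂, grown to confluency, seeded at 5,000–7,000 per well, and incubated 24 h. Medium was replaced with medium holding test compound, diluted from a 1% DMSO/water suspension, in six replicates each in triplicate. After 72 h, MTT in PBS was added for 4 h. Medium was then removed, formazan dissolved in DMSO, and OD read at 540 nm.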
On the technique in general: Tetrazolium dyes change colour on reduction, which living cells bring about.

For data set [2], the system named is NCI-H1975. In words: MTT assay, cell viability after 72 h. The data set is classed as cell-based, human. As to conditions: Homo sapiens, NCI-H1975, 72 h, read-out: IC50 (at day 3). An outline of the steps:
as §1

Data set [3] has as its system HCC827. Briefly: MTT assay, cell viability after 72 h. As to conditions: Homo sapiens, HCC827, 72 h, read-out: IC50 (at day 3). The data set is classed as cell-based, human. An outline of the steps:
as §1

Data set [4] is described as follows: Water solubility from a filtered saturated solution, by weight. The data set is classed as physicochemical. The following applies: water, thermodynamic from solid.
For data set [5], the system named is NCI-H460 cell line. In words: Annexin V. The data set is classed as cell-based, human. The following applies: H460 cells. An outline of the steps:
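NCI-H460 cells were seeded at 1×10^5 per well and left to adhere overnight. Test compound or cisplatin (40 µM) was diluted into medium from a 1% DMSO/water solution, and untreated controls got fresh medium, with 2 wells per treatment. After exposure, cells were washed twice in cold PBS and stained with FITC-Annexin V and PI in 1× binding buffer for 15 min at room temperature in the dark. Imaging used fluorescence microscopy at 10× and 20×.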

Data set [6] has as its system PARP and caspase-3 in NCI-H460 cells. Briefly: Western blotting of apoptotic proteins caspase-3 and PARP. The data set is classed as cell-based, human. The following applies: 5 μM. The gist of the method:
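Confluent NCI-H460 cells, seeded at 1×10^5 per well in RPMI-1640 with 10% FBS and 1% pen-strep, were serum-starved 24 h, then treated. Cells were lysed in ice-cold Tris pH 7.5/Triton X-100 buffer with protease/phosphatase inhibitors. Equal lysate amounts were run on 4–12% SDS-PAGE and moved to PVDF, then probed with PARP, caspase-3 and GAPDH antibodies (1:1,000, 4 °C overnight) and HRP anti-rabbit (1:5,000). Detection was by ECL, with GAPDH reprobe for normalization and cisplatin lysates as control.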
A general note: Immunoblotting shows a protein as a band on a membrane.

Take `Clc1c(Cl)[n+](Cc2ccc3ccccc3c2)cn1Cc1ccc2ccccc2c1.[Br-]` [IC23, 4,5-dichloro-1,3-bis (naphthalen-2-ylmethyl)imidazolium bromide]: the 50% inhibitory concentration (IC50) (in general, the concentration needed to halve the response being measured) in data set [1] is 5 µM; in data set [2] it was 6 µM; in data set [3] it was 8 µM. Moreover, the solubility (commonly the dissolved amount per volume that the medium holds) in data set [4] is less than 100 µg/mL. Also, the “stage of apoptosis (Annexin V / PI)” value was “early stage of apoptosis” in data set [5] (treatment 1 h, IC23 at 40 μM); “latestage apoptotic cells” in data set [5] (treatment 3 h, IC23 at 40 μM); “end stage of apoptosis” in data set [5] (treatment 6 h, IC23 and cisplatin at 40 μM). Also, the PARP cleavage entry in data set [6] (H460 cell lysates, 12 h) is “presence of cleaved PARP”. Also, in data set [6] (H460 cell lysates, 12 h), the “levels of procaspase-3” value was “substantial reduction”. Moreover, the “PARP-1 and procaspase-3 cleavage” value in data set [6] (H460 cells, 1 h) is “little PARP-1 and procaspase-3 cleavage”.
